S100A4 MyoIIA = blocks human S100A4 binding to myosin IIA peptide. P26447. S100A4/TAMRA-MyoIIA peptide fluorescence polarization. inhibition, % at 10.7 µM. actives 0.14% (n = 360,000). AID 652163;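 active means mean inhibition of at least 70% across replicates, with every replicate also reaching that level; inconclusive means mean inhibition reaches 70% but some replicates fall short; inactive means mean inhibition below 70%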
Target sequence (P26447 whole entry, looked up): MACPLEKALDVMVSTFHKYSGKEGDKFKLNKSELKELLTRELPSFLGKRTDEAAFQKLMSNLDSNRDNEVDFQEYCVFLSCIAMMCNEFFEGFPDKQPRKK
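System – human S100A4 monomer protein, biochemical binding assay · Buffer or medium – Calcium-containing HEPES buffer, pH 7.2 · Timing – 5 min between mix addition and reading · Also added – TAMRA-labelled myosin IIA heavy-chain peptide probe, 5 nM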
PGC1a acetyl inh = modulators of PGC1a acetylation. U2OS PGC1a acetylation, AlphaScreen anti-acetyl-lysine; with virally co-expressed GCN5 acetyltransferase. inhibition, % at 15.6 µM. actives 0.17% (n = 350,000). AID 651687;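 active means every replicate shows inhibition of at least 40%; inconclusive means mean inhibition at least 40% but some replicate below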;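 further: 0% = neutral control wells and 100% = positive control wells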
Cneo AK release = causes C. neoformans cell lysis; actives 0.2% (n = 360,000); AID 651654; lysis activity, % at 15 µM; adenylate kinase release luminescence, 4 h; normalised: neutral wells 0, clomiphene wells 100;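 active means mean lysis activity across replicates of at least 80%, whatever share of replicates individually reach that level; inactive means mean lysis activity below 80%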
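Material: C. neoformans cells | Amount: Yeast cell density of 5 × 10^6 cells/mL | Medium: Fresh YPD growth medium | Dosing: Single dose | Times: Static 4 h at 37 °C with compound, 1 h detection | Detection: AK luminescence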
Statin myotox sup = suppression of simvastatin myotoxicity; C2C12 myotubes + simvastatin, ATP luminescence, 48 h; scaled: DMSO 0, geranylgeraniol control 100; rescue of ATP level, % at 7.49 µM; actives 0.78% (n = 330,000);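 active means mean ATP rescue above about 67%, or every replicate alone reaching that limit, limit read from the data, passing the limit was not always enough; inconclusive means no clear call, values can overlap the other calls; inactive means mean under the limit and some replicate under it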;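 further: myotubes were challenged with 10 µM simvastatin during compound exposure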
SIRT5 inh = sirtuin-5 (human) deacylase inhibition; inhibition, % at 15 µM; Purified SirT5, succinyl-peptide AMC, trypsin-coupled fluorescence; actives 1.1% (n = 330,000); AID 652115; Q9NXA8; in the data active means inhibition above about 15%; inconclusive means no clear call, values can overlap the other calls
Target sequence (Q9NXA8 whole entry, looked up): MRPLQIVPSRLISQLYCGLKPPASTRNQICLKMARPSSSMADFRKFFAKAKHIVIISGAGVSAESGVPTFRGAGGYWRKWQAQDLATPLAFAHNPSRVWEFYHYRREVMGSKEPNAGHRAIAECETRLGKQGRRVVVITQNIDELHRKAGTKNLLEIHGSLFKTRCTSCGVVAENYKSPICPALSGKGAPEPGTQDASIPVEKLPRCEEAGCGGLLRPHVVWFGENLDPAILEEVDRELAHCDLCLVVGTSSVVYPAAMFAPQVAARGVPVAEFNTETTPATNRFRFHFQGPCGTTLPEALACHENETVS
Ecoli rRNA inh = selective bacterial rRNA inhibition in E. coli. E. coli WT GFP vs humanized-ribosome RFP mutants, fluorescence, 24 h; hits give low values; DMSO median 0, no signal -100. GFP signal change (wild-type ribosome), % (test concentration not listed). actives 1.6% (n = 350,000). AID 720706;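 active means significant combined selectivity score with lowered wild-type GFP, culture density cut under 30%, mutant RFP and density less affected; inactive means any of these conditions unmet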
Active calls of the source: *; ? = inconclusive; · = not tested or not shown; ! = repeats disagree. This is a sample that favours compounds with a hit; in the whole collection about 3% have one here.

SMILES	S100A4 MyoIIA	PGC1a acetyl inh	Cneo AK release	Statin myotox sup	SIRT5 inh	Ecoli rRNA inh
CC(C)OCCCN1CN(S(=O)(=O)c2ccc(Cl)cc2)c2nc3ccccc3nc21	-8	·	8	5	-3	-10
CC=Cc1ccc2n(c1=O)C[C@H]1[C@H](CO)[C@@H](C(=O)NCCC)[C@@H]2N1C(=O)c1ccccc1 (mixture of isomers)	0	·	7	-9	-10	0
CN1c2ccc(C#Cc3cccnc3)cc2[C@@H]2[C@@H](CCN2C(=O)C2CCCCC2)[C@H]1CO	5	-14	7	-4	2	-19
COc1cc(CCCN2C(N)=NC[C@@H]2c2ccccc2)cc(OC)c1OC	9	·	7	-4	-3	-6
Cc1ccc(S(=O)(=O)N2C[C@H](O)COC[C@H]3O[C@@H](CC(=O)N[C@H]4CCN(Cc5ccccc5)C4)CC[C@@H]32)cc1	-71	3	-2	0	-2	5
COc1ccc(CN(C)C[C@H]2OCCCC[C@@H](C)Oc3ccc(NC(=O)NC4CCCCC4)cc3C(=O)N([C@@H](C)CO)C[C@H]2C)cc1	-6	14	2	·	-4	1
C[C@@H]1CN([C@@H](C)CO)C(=O)c2cc(N(C)C)ccc2O[C@@H](C)CCCCO[C@H]1CN(C)C(=O)CCC(F)(F)F	23	2	-4	-13	3	-1
CC(C)(C)N(Cc1ccccc1)C(=O)c1ccc(Br)o1	1	-10	0	-1	19*	5
CCCC#Cc1ccc2c(c1)O[C@H](CN(C)C(=O)c1ccccn1)[C@H](C)CN([C@@H](C)CO)S2(=O)=O	32	-6	0	3	-1	-1
COc1ccccc1/C=C1\SC(=S)N(CCC(=O)Nc2cccc(O)c2)C1=O	2	·	-1	-12	1	-31*
C[C@H](CO)N1C[C@H](C)[C@H](CN(C)S(=O)(=O)c2ccc(F)cc2)Oc2cc(C#Cc3ccc(F)cc3)ccc2S1(=O)=O	3	5	-1	21	27*	-1
c1ccc(SCc2cn(C[C@H]3CC[C@@H]([C@@H]4CC[C@H](Cn5cc(CSc6ccccc6)nn5)O4)O3)nn2)cc1	1	-2	-3	2	-2	-26
O=C(Cc1ccc(Br)cc1)OCC(=O)c1ccc[nH]1	-2	-2	3	11	4	-23*
Cc1ccc(NC(=O)CN2CCN(Cc3ccccc3)CC2)c(Br)c1	7	-24	1	12	0	-23*
CCCc1nc2oc3ccccc3c(=O)c2c(=O)n1-c1ccccc1	-3	-1	1	·	1	-30*
C[C@H](CO)N1C[C@H](C)[C@@H](CN(C)Cc2cccnc2)Oc2ncc(C#CC3(O)CCCC3)cc2C1=O	-2	6	1	29	-2	-2
OC1(c2ccccc2F)CCN(Cc2nnnn2Cc2ccc(F)cc2)CC1	4	10	2	5	-1	-21*
CCN1C(=O)[C@H]2[C@@H](c3ccc(-c4ccc5c(c4)OCO5)c(OC)c3)N[C@@](C)(C(=O)OC)[C@H]2C1=O	99*	-11	0	8	·	-4
O=C(CCc1ccccc1)c1nnc(-c2ccccc2)o1	0	17	·	·	-5	-23*
O=C(CSc1ncc(-c2ccccc2)[nH]1)Nc1ccccc1	-3	-14	-1	3	1	-32*
CC(C)c1cn(CC[C@@H]2CC[C@H](N)[C@@H](CO)O2)nn1	2	-4	0	-9	-3	-1
O=C(CN1CCOCC1)N1CC[C@@H]2[C@@H](CO)Nc3ccc(-c4ccccc4F)cc3[C@@H]21	·	-24	101*	-4	·	4
CCOc1cccc2sc(N(CCN(C)C)C(=O)c3ccc4ccccc4c3)nc12	·	16	3	2	·	·
CCOC(=O)N1CCN(C(=S)NC(=O)c2nn(C)cc2Br)CC1	-1	-2	-9	125*	1	14
C[C@@H]1CN([C@H](C)CO)C(=O)c2cc(-c3cccc(C(=O)N(C)C)c3)cnc2O[C@H]1CN(C)S(=O)(=O)c1cccc(F)c1	4	2	0	21	1	-7
SMILES	S100A4 MyoIIA	PGC1a acetyl inh	Cneo AK release	Statin myotox sup	SIRT5 inh	Ecoli rRNA inh
Cc1ccc(-c2cc(N)n(-c3ccc(C)cc3)n2)cc1	·	-14	0	112*	·	·
CCc1c(C)nc(N2CCN(c3ccc(Cl)cc3)CC2)[nH]c1=O	1	·	-1	10	-2	0
O=C(COc1cccc(C(F)(F)F)c1)Nc1ccc(S(=O)(=O)N2CCCC2)cc1	1	9	-3	116*	-1	-8
C[C@@H]1CN([C@H](C)CO)S(=O)(=O)c2ccc(-c3cccnc3)cc2O[C@@H]1CN(C)C(=O)C1CCC1	1	5	-1	-4	-1	4
O=C(c1ccncc1)N1C[C@@H]2[C@H](c3ccccc31)[C@@H](CO)N2C(=O)CN1CCOCC1	97*	-1	-4	6	7	5
COc1ccc(C2C(C(=O)c3cccs3)=C(O)C(=O)N2c2cccc(C)n2)cc1 (stereo not drawn)	3	·	·	·	1	-18*
Cc1noc(C)c1S(=O)(=O)Nc1ccc2c(c1)C(=O)N([C@H](C)CO)C[C@H](C)[C@H](CN(C)Cc1ccc(Cl)c(Cl)c1)OCCCC[C@@H](C)O2	-4	-1	2	35	9	3
CCc1c(C)nc(N2CCN(c3ccc(F)cc3)CC2)[nH]c1=O	3	0	0	-6	0	4

Screening data: PubChem, Broad Institute
